Compounds with a hit are over-represented: about 1.3% of the library has one in this group of screens.
S1P4 antag = S1P4 receptor antagonists, primary screen, cell-based | Sphingosine 1-phosphate receptor 4 (Homo sapiens), O95977 | S1P4-expressing cells, antagonist mode, reporter read-out | inhibition, % at 4.98 µM | 220,000 tested, 0.26% active; in the data active = inhibition above about 29%;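 also: 0% = wells stimulated with agonist and 100% = vehicle wells without agonist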
S1P4 agonist = S1P4 receptor agonists, primary screen, cell-based; Sphingosine 1-phosphate receptor 4 (Homo sapiens), O95977; S1P4-expressing cell line, agonist reporter assay; activation, % at 4.98 µM; 220,000 tested, 0.35% active; AID 1509, 2009; in the data active = activation above about 11%;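 also: 0% = DMSO vehicle and 100% = reference agonist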
Mdm2 ligase inh = MDM2-luciferase reporter signal enhancers, primary screen, MDM2 E3 ligase inhibitor project, cell-based, luminescence, 1536-well. E3 ubiquitin-protein ligase Mdm2 (Homo sapiens), Q00987. cell-based MDM2 ubiquitination luciferase reporter, 2 h; 0 = plate control, 100 = twice control, blank-subtracted. signal enhancement, % at 5 µM. 210,000 tested, 0.11% active;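 active = signal enhancement of 30% or more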;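 also: luminescence tracks abundance of the self-degrading MDM2-luciferase fusion protein; higher signal means inhibition of MDM2 E3 ligase activity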
Target sequence (Q00987 whole entry, looked up, the tested form may be a part): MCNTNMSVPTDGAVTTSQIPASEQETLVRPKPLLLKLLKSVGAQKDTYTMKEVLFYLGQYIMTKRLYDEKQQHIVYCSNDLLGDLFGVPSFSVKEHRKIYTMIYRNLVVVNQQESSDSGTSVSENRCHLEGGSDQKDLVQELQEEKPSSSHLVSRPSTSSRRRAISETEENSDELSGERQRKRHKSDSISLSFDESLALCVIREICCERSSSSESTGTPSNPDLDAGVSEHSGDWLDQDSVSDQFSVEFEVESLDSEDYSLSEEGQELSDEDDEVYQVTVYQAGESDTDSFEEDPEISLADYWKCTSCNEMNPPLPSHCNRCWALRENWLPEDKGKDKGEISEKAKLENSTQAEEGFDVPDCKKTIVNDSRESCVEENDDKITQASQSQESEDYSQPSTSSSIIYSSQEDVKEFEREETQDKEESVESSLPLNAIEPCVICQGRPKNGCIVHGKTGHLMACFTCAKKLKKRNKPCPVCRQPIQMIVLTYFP
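system = mammalian cells stably expressing self-ubiquitinating, self-degrading MDM2 E3–luciferase fusion | quantity = 2000 cells per well seeded | incubation = 4 h cell settling then 2 h compound exposure, 37 °C | signal = SteadyLite luminescence, 15 min reagent step | benchmarks = plate control and blank wells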
Dynein cargo inh = inhibitors of GR-EGFP nuclear translocation, primary screen, dynein cargo transport inhibitor project, imaging, high-content, 3617.4 mouse cells; 220,000 tested, 0.47% active; z-score, hits read low; test concentration mostly 20 µM; stimulated with dexamethasone, 1 µM; hits give low values;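 active = plate z-score of nuclear minus cytoplasmic receptor signal below a set negative limit, without overly bright fluorescence or cell loss, cut at about -3.5 in these data, passing the limit was not always enough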;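 also: z-score of nuclear minus cytoplasmic ring GR-EGFP intensity difference per well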
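Buffer or medium: tet-free, stripped-serum medium; Also added: dexamethasone, 1.0 µM final; Technique: high-content fluorescence imaging after fixation; Times: 48 h induction, 1 h compound, 30 min dex at 37 °C; Read-out: per-cell GR-EGFP intensity, nucleus versus surrounding cytoplasmic ring, well-averaged.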
Hsp70 activator = Hsp70 transcriptional activators, primary screen, cell-based, HeLa, Hsp70 promoter luciferase, luminescence, 10 µM | HeLa Hsp70 promoter luciferase reporter; scaled: vehicle 0, proteasome-inhibitor control 100% | activation, % at 10 µM | 200,000 tested, 0.04% active | AID 1203, 2008;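 active = activation above the mean across all tested compounds plus 3 SD, cutoff set per campaign, cut at about 5.5% in these data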;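 also: 100% = MG132 at 30 µM as the positive control and 0% = DMSO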
S1P3 antagonist = S1P3 receptor antagonists, primary screen, cell-based. Sphingosine 1-phosphate receptor 3 (Homo sapiens), Q99500. CHO S1P3 NFAT-BLA reporter, FRET fluorescence, antagonist mode. inhibition, % at 4.98 µM. 170,000 tested, 0.27% active. AID 485, 2006;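 active = inhibition above the plate cutoff, the mean inhibition of test wells on that plate plus 3 SD, cut at about 28% in these data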;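 also: cells challenged with S1P at its EC80 of 0.8 µM; blue over green emission ratio from cleaved BLA substrate after 4 h stimulation; 0% = S1P-stimulated wells and 100% = unstimulated DMSO-only wells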
Dynein confirm = dynein cargo transport inhibitors, GR-EGFP translocation, confirmation, imaging, high-content imaging, GR-EGFP cells. 1,000 tested, 69% active. 3617.4 GR-EGFP nuclear translocation imaging, dexamethasone-induced. calls only at 20 µM. shares compounds with Dynein cargo inh;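 active = inhibition of receptor movement into the nucleus at or above a set limit in both runs, with normal cell brightness and cell count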;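 also: dexamethasone at 1 µM final in well for 30 min; nuclear minus cytoplasmic GR-EGFP mean intensity difference in channel 2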
Numbers without * were called inactive.

CN1C(=O)/C(=C/c2ccccc2Cl)Sc2ccc(C(=O)NCc3cccnc3)cc21 was read as S1P4 antag -5, S1P4 agonist 2, Mdm2 ligase inh -6, Dynein cargo inh 0.47, Hsp70 activator 0 and S1P3 antagonist 16.
`CCCCC1OC2(C)OC(=N)C1(C#N)C(C#N)(C#N)C2c1ccccc1` (stereo not given) gave S1P4 antag -4, S1P4 agonist 3, Mdm2 ligase inh -6, Dynein cargo inh -4.5*, Hsp70 activator 0, S1P3 antagonist -12 and Dynein confirm active.
`S=C1NC2(CCCCC2)Nc2ccccc21` gave S1P4 antag -2, S1P4 agonist -1, Mdm2 ligase inh -3, Dynein cargo inh -0.85, Hsp70 activator 0 and S1P3 antagonist -8.
ClCc1nnc(-c2cc3c(s2)CCCC3)o1 was read as S1P4 antag 7, S1P4 agonist -1, Mdm2 ligase inh -6, Dynein cargo inh -4.5*, Hsp70 activator 0, S1P3 antagonist -12 and Dynein confirm inconclusive.
O=C(/C=C/c1cccc([N+](=O)[O-])c1)n1cnc2ccccc21 was read as S1P4 antag 12, S1P4 agonist 0, Mdm2 ligase inh 49*, Dynein cargo inh -5.1*, Hsp70 activator 0, S1P3 antagonist -11 and Dynein confirm active.
`COc1ccc(C2=CC(c3ccc(C)cc3)n3nnnc3N2)cc1` (stereo not given) gave S1P4 antag -9, S1P4 agonist 0, Mdm2 ligase inh -12, Dynein cargo inh 0.056 and Hsp70 activator 0.
`Cc1cc2oc(C(=O)N(Cc3ccccc3)c3ccccn3)cc(=O)c2cc1Cl` gave S1P4 antag 3, S1P4 agonist 0, Dynein cargo inh 0.53 and S1P3 antagonist -8.
`CCCCN(C(=O)c1ccc(NC(=O)C(C)C)cc1)c1ccccc1` gave S1P4 antag 0, S1P4 agonist -1, Mdm2 ligase inh -16, Dynein cargo inh -0.66, Hsp70 activator 0 and S1P3 antagonist -10.
CCCCCCC(=O)N(O)C1CC(=O)N(c2ccc(Br)cc2)C1=O (stereo not given) was read as S1P4 antag 4, S1P4 agonist 1, Mdm2 ligase inh -21, Dynein cargo inh -0.9, Hsp70 activator 0 and S1P3 antagonist 25.
CCN(CC)c1ccc(/C=C2\CCC(/C=N/NC(=O)c3ccc(=O)n(C)c3)=C2N2CCOCC2)cc1 was read as S1P4 antag -8, S1P4 agonist 1, Mdm2 ligase inh -8, Dynein cargo inh -4.9, Hsp70 activator 0, S1P3 antagonist -16 and Dynein confirm active.
Screening CC(=O)OCCCNc1cc(Sc2ccc(C)cc2)c2nonc2c1[N+](=O)[O-] returned S1P4 antag -16, S1P4 agonist 0, Mdm2 ligase inh -23, Dynein cargo inh -4.6*, Hsp70 activator 0, S1P3 antagonist 1 and Dynein confirm inactive.
Screening Cc1sc(NC(=O)CCl)c(C(=O)c2ccccc2)c1C returned S1P4 antag -5, S1P4 agonist -4, Mdm2 ligase inh 21, Dynein cargo inh -3.7*, Hsp70 activator 0 and Dynein confirm active.
Screening O=C1C=CC(=O)N1CCNc1ncc(C(F)(F)F)cc1Cl returned S1P4 antag 29, S1P4 agonist -1, Mdm2 ligase inh -12, Dynein cargo inh -5.5*, Hsp70 activator 0, S1P3 antagonist -30 and Dynein confirm active.
Cc1ccc2[nH]c(=O)c(CN(CCCO)S(=O)(=O)c3c(C)ccc4nsnc34)cc2c1 was read as S1P4 antag -16, S1P4 agonist 1, Mdm2 ligase inh -3, Dynein cargo inh -5.9*, Hsp70 activator 0, S1P3 antagonist -8 and Dynein confirm inactive.
For CSc1nnc(C)c(/C=C/Nc2ccc(C)cc2)n1 the results were S1P4 antag -2, S1P4 agonist -1, Mdm2 ligase inh 2, Dynein cargo inh -8.3, Hsp70 activator -1 and Dynein confirm active.
Screening O=[N+]([O-])c1ccc(-n2nnnc2-c2ccccc2)cc1 returned S1P4 antag 0, S1P4 agonist 0, Mdm2 ligase inh -1, Dynein cargo inh -0.58, Hsp70 activator 0 and S1P3 antagonist 5.
CS(=O)c1nc(-c2ccc(Br)cc2)cc(-c2ccccc2)c1C#N (stereo not given) was read as S1P4 antag 26, S1P4 agonist 3, Mdm2 ligase inh -39, Dynein cargo inh -4.1*, Hsp70 activator 0, S1P3 antagonist -11 and Dynein confirm active.
For O=C(O)c1ccc(NC2=C/C(=N/S(=O)(=O)c3ccccc3)c3ccccc3C2=O)cc1 the results were S1P4 antag 0, S1P4 agonist 2, Dynein cargo inh -4.2*, Hsp70 activator 0, S1P3 antagonist 18 and Dynein confirm active.
`COc1ccc(-n2cccc2/C=C/[N+](=O)[O-])cc1` gave S1P4 antag -5, S1P4 agonist 0, Mdm2 ligase inh 0, Dynein cargo inh -3.8*, Hsp70 activator 0, S1P3 antagonist 13 and Dynein confirm active.
Nc1no[n+]([O-])c1-c1ccccc1 was read as S1P4 antag -1, S1P4 agonist 1, Mdm2 ligase inh -16, Dynein cargo inh -0.59, Hsp70 activator 0 and S1P3 antagonist -7.
CC(C)(C)C(=O)/C(=C/c1ccncc1)n1cncn1 was read as S1P4 antag -6, S1P4 agonist -2, Mdm2 ligase inh -16, Dynein cargo inh -5.1*, Hsp70 activator 0, S1P3 antagonist 5 and Dynein confirm active.
For CCn1nc([N+](=O)[O-])c(C(C#N)c2nc3cc(C(F)(F)F)ccc3s2)c(Cl)c1=O (stereo not given) the results were S1P4 antag 11, S1P4 agonist 2, Mdm2 ligase inh -19, Dynein cargo inh -4.4*, Hsp70 activator 0 and Dynein confirm active.
COc1ccccc1NS(=O)(=O)c1cc([N+](=O)[O-])ccc1N/N=C/c1c(C)[nH]c2ccccc12 was read as S1P4 antag -3, S1P4 agonist 1, Mdm2 ligase inh -14, Dynein cargo inh -4.9, Hsp70 activator 0 and Dynein confirm inactive.

Bioassay records from PubChem BioAssay.
